Test results published in ChEMBL document CHEMBL4118021, “Studies of TAK1-centered polypharmacology with novel covalent TAK1 inhibitors” (Bioorg Med Chem, 2017).
Active and inactive are the calls of the source. No cut-off for these calls is given here.

Experiments:
BaF3 [1] = assay: Antiproliferative activity against mouse BA/F3 cells harboring KRAS G12D mutant after 72 hrs in presence of IL-3 by CellTiter-Glo assay; type: functional, cell-based; details: BaF3, 72 h
BaF3 [2] = assay: Antiproliferative activity against mouse BA/F3 cells harboring KRAS G12D mutant after 72 hrs by CellTiter-Glo assay; type: functional, cell-based; details: BaF3, 72 h
[3] = biological target: T1, Mitogen-activated protein kinase kinase kinase 7 (Homo sapiens, UniProt O43318); assay: Inhibition of TAK1 (unknown origin) by LanthaScreen assay
T1 sequence (O43318 whole entry): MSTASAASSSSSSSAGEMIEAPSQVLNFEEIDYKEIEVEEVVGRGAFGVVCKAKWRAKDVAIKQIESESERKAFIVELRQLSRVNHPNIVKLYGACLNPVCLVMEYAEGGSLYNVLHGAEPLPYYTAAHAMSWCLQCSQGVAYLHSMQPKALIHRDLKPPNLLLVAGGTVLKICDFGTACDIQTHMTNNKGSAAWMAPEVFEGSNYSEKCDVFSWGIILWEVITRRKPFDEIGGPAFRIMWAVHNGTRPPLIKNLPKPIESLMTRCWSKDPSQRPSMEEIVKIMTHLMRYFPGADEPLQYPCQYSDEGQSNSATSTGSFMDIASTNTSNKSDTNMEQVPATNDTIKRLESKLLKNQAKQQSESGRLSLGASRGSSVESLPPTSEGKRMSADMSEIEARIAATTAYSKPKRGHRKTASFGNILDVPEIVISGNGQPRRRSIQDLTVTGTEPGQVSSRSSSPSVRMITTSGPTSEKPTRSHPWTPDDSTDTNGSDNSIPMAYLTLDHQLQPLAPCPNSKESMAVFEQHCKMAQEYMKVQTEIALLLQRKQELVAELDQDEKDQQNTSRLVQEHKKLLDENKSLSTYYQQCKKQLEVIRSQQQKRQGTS

BaF3 [4] = assay: Antiproliferative activity against mouse BA/F3 cells after 72 hrs by CellTiter-Glo assay; type: cell-based; details: BaF3, 72 h
BaF3 [5] = assay: Antiproliferative activity against mouse BA/F3 cells harboring NRAS G12D mutant after 72 hrs by CellTiter-Glo assay; type: functional, cell-based; details: BaF3, 72 h
Method in brief: (§1)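 Ba/F3 parental or RAS-transformed cells were seeded at 1000 viable cells/well, without or with IL-3 as the line states, at 37 °C and 5% CO2. After 4 h, nine four-fold serial dilutions were added in triplicate (final 0.5–30,000 nM, 0.3% DMSO). DMSO wells served as 100% viability.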

U-937 = assay: Antiproliferative activity against human U937 cells at […] to […] nM after 72 hrs by CellTiter-Glo assay; type: functional, cell-based
NCI-H23 = assay: Antiproliferative activity against human NCI-H23 cells harboring KRAS G12C mutant after 72 hrs by CellTiter-Glo assay; type: functional, cell-based; details: for IC50: NCI-H23, 72 h
Method in brief: (§2)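 NCI-H23 or NCI-H358 cells seeded at 2000 cells/well and grown 48 h before drug. Varying doses were added and cells incubated 72 h. Viability was read as CellTiter-Glo luminescence, and growth-inhibition IC50 was calculated from dose-response curves.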

NALM-6 = assay: Antiproliferative activity against human NALM6 cells harboring NARS A146T mutant at […] to […] nM after 72 hrs by CellTiter-Glo assay; type: functional, cell-based
HEL = assay: Antiproliferative activity against human HEL cells at […] to […] nM after 72 hrs by CellTiter-Glo assay; type: functional, cell-based
[6] = biological target: T2, Mitogen-activated protein kinase kinase kinase 7 (Homo sapiens) (UniProt O43318); assay: Inhibition of biotin-labeled N-(2-(2-(2-(2-(4-(4-((4-((2-Acrylamidophenyl)amino)-5-chloropyrimidin-2-yl)amino)phenyl)piperazin-1-yl)ethoxy)ethoxy)ethoxy)ethyl)-5-((3aS,4S,6aR)-2-oxohexahydro-1H-thieno[3,4-d]imidazol-4-yl)pentanamide probe binding to TAK1 in human NCI-H358 cells at 10 uM after 6 hrs by immunoblot based competitive pull down assay; type: cell-based
T2 sequence (whole entry): T1 sequence (O43318 whole entry)
Method in brief: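 H358 cells given 1 or 10 μM compound for 6 h, medium removed, cells rinsed twice with cold PBS and lysed in MPER buffer. Lysates incubated overnight at 4 °C with 1 μM biotinylated covalent probe, captured on streptavidin beads, and TAK1 recovery assessed by immunoblotting with anti-TAK1 antibody.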

BaF3 [7] = assay: Antiproliferative activity against mouse BA/F3 cells harboring NRAS G12D mutant after 72 hrs in presence of IL-3 by CellTiter-Glo assay; type: functional, cell-based; details: BaF3, 72 h; method in brief: as §1
NCI-H358 = assay: Antiproliferative activity against human NCI-H358 cells harboring KRAS G12C mutant after 72 hrs by CellTiter-Glo assay; type: functional, cell-based; method in brief: as §2
MOLM-14 = assay: Antiproliferative activity against human MOLM14 cells harboring FLT3-ITD mutant at […] to […] nM after 72 hrs by CellTiter-Glo assay; type: functional, cell-based
SW-620 = assay: Antiproliferative activity against human SW620 cells harboring KRAS G12V mutant after 72 hrs by CellTiter-Glo assay; type: functional, cell-based; details: SW-620, 72 h
ASPC1 = assay: Antiproliferative activity against human AsPC1 cells harboring KRAS G12D mutant after 72 hrs by CellTiter-Glo assay; type: functional, cell-based; details: ASPC1, 72 h
SK-CO-1 = assay: Antiproliferative activity against human SKCO1 cells harboring KRAS G12V mutant after 72 hrs by CellTiter-Glo assay; type: functional, cell-based; details: SK-CO-1, 72 h
[8] = Antiproliferative activity against human URMC6 cells harboring wild type KRAS after 72 hrs by CellTiter-Glo assay; type: functional, cell-based
[9] = biological target: T2, Mitogen-activated protein kinase kinase kinase 7 (Homo sapiens); assay: Inhibition of TAK1 in RA patient-derived synovial fibroblasts assessed as inhibition of IL-1alpha-induced cytokine secretion at 3 uM preincubated for 3 hrs followed by IL-1alpha stimulation measured after 18 hrs by sandwich immunoassay
Method in brief: (§3)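 Primary RA synovial fibroblasts (donor RA2159) seeded 1000 cells/well and grown ~24 h at 37 °C, 5% CO2. Starved overnight in basal medium, then ~4 h in basal medium with 0.1% BSA. Two adjacent wells pooled per replicate, in biological duplicate. Supernatants diluted 1:3 and run on Luminex 27-plex/21-plex sandwich immunoassays for 48 analytes, with spiked-ligand and mock-supernatant background controls.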

[10] = biological target: T2, Mitogen-activated protein kinase kinase kinase 7 (Homo sapiens); assay: Inhibition of TAK1 in RA patient-derived synovial fibroblasts assessed as inhibition of TNFalpha-induced cytokine secretion at 3 uM preincubated for 3 hrs followed by TNFalpha stimulation measured after 18 hrs by sandwich immunoassay; method in brief: as §3
[11] = biological target: T2, Mitogen-activated protein kinase kinase kinase 7 (Homo sapiens); assay: Inhibition of TAK1 in RA patient-derived synovial fibroblasts assessed as inhibition of poly(I:C)-induced cytokine secretion at 3 uM preincubated for 3 hrs followed by poly(I:C) stimulation measured after 18 hrs by sandwich immunoassay; method in brief: as §3
PANC-1 = assay: Antiproliferative activity against human PANC1 cells harboring KRAS G12D mutant after 72 hrs by CellTiter-Glo assay; type: functional, cell-based; details: PANC-1, 72 h
[12] = Antiproliferative activity against human SW156 cells harboring wild type KRAS after 72 hrs by CellTiter-Glo assay; type: functional, cell-based
[13] = Increase in secretion of basic-FGF in TNFalpha activated RA patient-derived synovial fibroblasts at 0.6 to 3 uM preincubated for 3 hrs followed by TNFalpha stimulation measured after 18 hrs by sandwich immunoassay; details: human
Method in brief: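 Primary RA patient synovial fibroblasts (donor RA2159) were seeded at 1000 cells/well, grown about 24 h, then starved overnight and again about 4 h in basal medium with 0.1% BSA. Cells were pre-incubated 3 h with inhibitor (0.6 or 3 μM) or DMSO, then stimulated 18 h with 10 ng/mL TNFα. Paired wells were pooled, in biological duplicate. Pooled supernatants were diluted 1:3 and read on Luminex bead sandwich immunoassays, with mock-medium background and spiked-ligand controls.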

IC50 (BaF3 [1]) [µM] | IC50 (BaF3 [2]) [µM] | IC50 [3] [µM] | IC50 (BaF3 [4]) [µM] | Structure (SMILES) | also measured
0.719 | 0.069 | 0.0046 | – | C=CC(=O)Nc1ccccc1Oc1nc(Nc2cnn(C3CCOCC3)c2)ncc1Cl | –
1.4 | – | 0.95 | 1.93 | C=CC(=O)Nc1ccccc1Oc1ccnc(Nc2ccc(N3CCN(C)CC3)cc2)n1 | –
0.376 | 0.031 | 0.025 | 0.206 | CN1CCN(c2ccc(Nc3ncc(Cl)c(Nc4ccccc4NC(=O)CCl)n3)cc2)CC1 | IC50 (BaF3 [5]): 0.01 µM; Activity (U-937): Active; Activity (NCI-H23): Active; Activity (NALM-6): inactive; Activity (HEL): inactive; inhibition [6]: Active; IC50 (BaF3 [7]): 0.178 µM; Activity (NCI-H358): Active; Activity (MOLM-14): Active
0.763 | 0.962 | 0.083 | 0.838 | C=CC(=O)Nc1ccccc1Sc1nc(Nc2ccc(N3CCN(C)CC3)cc2)ncc1Cl | –
0.859 | 0.308 | 0.0073 | 2.94 | C=CC(=O)Nc1ccccc1Oc1nc(Nc2cnn(C)c2)ncc1Cl | IC50 (BaF3 [5]): 0.179 µM; IC50 (BaF3 [7]): 1.02 µM
3.73 | 1.35 | 1.64 | – | C=CC(=O)Nc1cc(NC(C)=O)ccc1Nc1nc(Nc2ccc(N3CCN(C)CC3)cc2)ncc1Cl | –
0.839 | – | 0.0032 | – | C=CC(=O)Oc1ccccc1Nc1nc(Nc2cccc(N3CCOCC3)c2)ncc1Cl | inhibition [6]: Active
> 10 | 0.1 | – | – | Cn1cnc2c(F)c(Nc3ccc(Br)cc3Cl)c(C(=O)NOCCO)cc21 [SELUMETINIB] | IC50 (SW-620): 0.015 µM; IC50 (ASPC1): 0.0642 µM; IC50 (SK-CO-1): 0.117 µM
0.31 | 0.057 | 0.075 | 0.476 | C=CC(=O)Nc1ccccc1Oc1nc(Nc2ccc(N3CCN(C)CC3)cc2)ncc1OC | –
3.6 | 0.923 | 1.23 | 2.08 | CCC(=O)Nc1ccccc1Oc1nc(Nc2cnn(CCOC)c2)ncc1Cl | Activity (U-937): Active; IC50 [8]: 1.49 µM; inhibition [9]: inactive; IC50 (SW-620): 1.65 µM; inhibition [10]: inactive; inhibition [11]: inactive; inhibition [6]: inactive; IC50 (ASPC1): 5.02 µM; IC50 (SK-CO-1): 2.62 µM; Activity (MOLM-14): Active
0.46 | 0.28 | 0.0017 | – | C=CC(=O)Oc1ccccc1Nc1nc(Nc2cccc(N3CCN(C(C)=O)CC3)c2)ncc1Cl | –
0.414 | 0.067 | 0.007 | 0.539 | C=CC(=O)Nc1ccccc1Oc1nc(Nc2cnn(C(F)F)c2)ncc1Cl | IC50 (BaF3 [5]): 0.092 µM; Activity (U-937): Active; Activity (NALM-6): inactive; Activity (HEL): inactive; inhibition [6]: Active; IC50 (BaF3 [7]): 0.277 µM; Activity (MOLM-14): Active
3.53 | – | 2.75 | – | C=CC(=O)Nc1ccccc1Oc1nc(Nc2ccc(N3CCN(C)CC3)cc2)nc(N)c1Cl | –
0.009 | – | 1.63 | – | CCC(=O)Nc1ccccc1Nc1nc(Nc2ccc(N3CCN(C)CC3)cc2)ncc1Cl | IC50 [8]: 0.263 µM; IC50 (SW-620): 0.247 µM; inhibition [6]: inactive; IC50 (PANC-1): 0.426 µM; IC50 [12]: 0.363 µM; IC50 (ASPC1): 0.073 µM; IC50 (SK-CO-1): 0.054 µM
0.745 | 0.056 | 0.0044 | 0.423 | C=CC(=O)Oc1ccccc1Nc1nc(Nc2ccc(N3CCOCC3)cc2)ncc1Cl | IC50 (BaF3 [5]): 0.047 µM; Activity (U-937): Active; Activity (NALM-6): inactive; Activity (HEL): inactive; IC50 (BaF3 [7]): 0.39 µM; Activity (MOLM-14): Active
0.555 | 0.044 | 0.0033 | 0.234 | C=CC(=O)Oc1ccccc1Nc1nc(Nc2ccc(N3CCN(C)CC3)cc2)ncc1Cl | –
0.06 | 0.191 | – | – | CCC(=O)Nc1ccccc1Oc1nc(Nc2ccc(N3CCN(C)CC3)cc2)ncc1Cl | IC50 [8]: 0.444 µM; inhibition [9]: inactive; IC50 (SW-620): 0.707 µM; inhibition [10]: inactive; inhibition [11]: inactive; inhibition [6]: inactive; IC50 (PANC-1): 1.36 µM; IC50 [12]: 3.73 µM; IC50 (ASPC1): 2.7 µM; IC50 (SK-CO-1): 0.213 µM
– | – | – | – | CCN1CCN(Cc2ccc(NC(=O)c3ccc(C)c(Oc4ccnc5[nH]ccc45)c3)cc2C(F)(F)F)CC1 | Activity [13]: Non-Toxic
– | 0.905 | 3.01 | 3.27 | C=CC(=O)Nc1ccccc1-n1ccc2cnc(Nc3ccc(N4CCN(C)CC4)cc3)nc21 | IC50 (BaF3 [5]): 2.04 µM
8.61 | 0.468 | – | 2.23 | CC(C)Nc1cc(-c2c[nH]c(C(=O)N[C@H](CO)c3cccc(Cl)c3)c2)c(Cl)cn1 [ULIXERTINIB] | IC50 (NCI-H23): 1 µM; IC50 (SW-620): 0.499 µM; IC50 [12]: 1.24 µM; IC50 (ASPC1): 0.849 µM; IC50 (SK-CO-1): 0.356 µM
1.19 | 0.181 | 0.057 | 1.34 | C=CC(=O)Nc1ccccc1Oc1nc(Nc2ccc(N3CCN(C)CC3)cc2)ncc1C1CC1 | –
– | – | – | – | Cn1c(=O)n(-c2ccc(C(C)(C)C#N)cc2)c2c3cc(-c4cnc5ccccc5c4)ccc3ncc21 [DACTOLISIB] | IC50 (NCI-H23): 1 µM
0.357 | 0.113 | 0.092 | 0.385 | C=CC(=O)Nc1ccccc1Oc1nc(Nc2ccc(N3CCN(C)CC3)cc2)ncc1C | –
